A selection: hits, their analogues and other compounds. The true share with any hit is near 2.5%.
PMI act hi M6P – increases human PMI activity with near-saturating mannose 6-phosphate | P34949 | 190,000 tested, 0.34% active | coupled PMI enzyme assay, resazurin fluorescence, 20 min; hits give high values; 1 = untreated enzyme, 0 = substrate-free blank | activation factor at 20 µM;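 active = activation factor of 2 or more at 20 µM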
Target sequence (P34949 whole entry, looked up): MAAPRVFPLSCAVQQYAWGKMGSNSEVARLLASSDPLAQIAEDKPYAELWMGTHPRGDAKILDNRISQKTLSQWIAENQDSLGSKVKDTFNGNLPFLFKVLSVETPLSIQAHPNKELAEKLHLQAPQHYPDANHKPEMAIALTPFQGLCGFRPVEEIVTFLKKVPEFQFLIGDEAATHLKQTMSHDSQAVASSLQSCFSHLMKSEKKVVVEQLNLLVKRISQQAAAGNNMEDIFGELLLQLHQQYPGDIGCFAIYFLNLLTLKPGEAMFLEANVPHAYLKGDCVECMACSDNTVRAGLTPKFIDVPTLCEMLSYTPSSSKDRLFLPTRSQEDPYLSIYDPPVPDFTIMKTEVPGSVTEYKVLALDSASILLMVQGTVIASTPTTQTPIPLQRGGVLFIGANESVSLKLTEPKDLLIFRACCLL
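test system = human PMI in coupled enzyme assay | medium = HEPES-buffered pH 7.4 with magnesium and detergent | also added = 1.0 mM mannose-6-phosphate substrate with 0.22 mM NADP+ | compound = 20 µM single dose | times = 20 min incubation at room temperature | measured by = resorufin fluorescence (Ex 544/Em 590 nm) from resazurin via diaphorase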
Diaph act CS – diaphorase activation or chemical reduction counter-screen; 190,000 tested, 0.005% active; Diaphorase/resazurin coupled assay, resorufin fluorescence, 16 min; hits give high values; 1 = vehicle wells, 0 = NADH-free wells; activation factor at 20 µM; AID 1229;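 active = diaphorase activity raised at least twofold by the compound at 20 µM; inactive = activation factor below 2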
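test system = bacterial diaphorase enzyme (C. kluyveri) | quantity = enzyme 0.07 U/mL final | reagent = NADH substrate 0.114 mM plus resazurin dye 0.1 mM, final | incubation = 16 min enzyme reaction, ambient temperature | buffer or medium = HEPES pH 7.4 buffer with MgCl2 and Tween 20 | signal = fluorescence of resorufin, 544 nm excitation, 590 nm emission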
Diaphorase inh – counter-screen for diaphorase-based assays: diaphorase inhibitors and chemical oxidizers. diaphorase resazurin-to-resorufin fluorescence, NADH, 16 min; bacterial (C. kluyveri) enzyme, not human. inhibition, % at 20 µM. 190,000 tested, 0.69% active. AID 1217;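 active = primary screen inhibition at 20 µM above a set limit, cut at about 50% in these data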
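Detection: fluorescence of resorufin formed from resazurin, Ex 544/Em 590 nm; test system: Clostridium kluyveri diaphorase enzyme; amount: 0.14 U/mL diaphorase, enzyme working solution; times: 16-min room-temperature incubation before reading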
PMI activator – activators of human phosphomannose isomerase; AID 1214; P34949; 190,000 tested, 0.005% active; activation factor at 20 µM; purified human PMI, coupled resazurin fluorescence, 20 min; hits give high values; 1 = vehicle control, 0 substrate-free wells;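 active = activation factor of 2 or more at 20 µM, relative to plate controls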
FLuc act counter – firefly luciferase counter-screen for stimulation assays | P08659 | ATPlite luciferase biochemical, luminescence, 10 min; 0 = ATP-free wells, 1 = DMSO control | 200,000 tested, under 10 active | AID 1027 | activation factor at 10 µM;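 active = luciferase activation factor, scaled between plate controls, of at least 2 with compound at 10 µM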
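System: cell-free luciferase reagent; medium: PBS as buffer for the ATP substrate; doses: test compounds dosed from 2 mM stocks in 100% DMSO; incubation: 10 min, room temperature; measured by: luminescence from luciferase reaction; read-out: luciferase activation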
FLuc inh counter – counter-screen for luciferase assay inhibitors: firefly luciferase inhibition; AID 1006; 200,000 tested, 1.5% active; inhibition, % at 10 µM; ATPLite firefly luciferase biochemical luminescence, 10 min;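 active = inhibition above about 50% when tested at 10 µM, limit read from the data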
Each line names hits and unclear results; the compound was inactive in the other large screens.

COc1ccc(N2CCN(CCNC(=O)c3ccc4c(c3)[nH]c(=S)n3c5ccccc5nc43)CC2)cc1	none
CC(=O)c1sc(NC(=O)c2cccc(C)c2)nc1C	FLuc inh counter 51
Cc1ccc(C(=O)Nc2ncc(C)s2)o1	none
C=CCOc1ccc2c(OC)c3ccoc3nc2c1OC	FLuc inh counter 54
CN1CCN(C(=O)c2cc(Oc3c(F)c(F)c(F)c(F)c3F)cc(C(=O)N3CCN(C)CC3)c2)CC1	none
Cc1ccc(C(=O)O)cc1NC(=S)NC(=O)c1ccc(-c2ccccc2)cc1	FLuc inh counter 86
Cc1ccc2nc(N3CCCCC3)c(C=O)c(=O)n2c1	none
CNC(=O)c1ccsc1NC(=O)c1ccc2c(c1)CCCC2	FLuc inh counter 74
COc1cc(OC)cc(C(=O)N(CCCN2C(=O)c3cccc4cccc(c34)C2=O)c2cccc(OC)c2)c1	Diaphorase inh 53
O=C(O)c1ccc(N2C(=O)/C(=C/c3ccc(-c4ccc([N+](=O)[O-])cc4)o3)C=C2c2ccccc2)cc1	Diaphorase inh 57
O=C1CSC(=S)N1N1C(=O)c2cccc([N+](=O)[O-])c2C1=O	none
COc1ccc(N2CC(C(=O)N/N=C/c3cc([N+](=O)[O-])ccc3O)CC2=O)cc1 (configuration not stated)	Diaphorase inh 55
Cc1ccc(Nc2nnc(SCC(=O)NCCN3C(=O)CSC3=O)s2)cc1C	FLuc inh counter 82
Cc1ccc([N+](=O)[O-])c2cccnc12	none
Fc1cccc(F)c1/C=C/c1ccc2ccccc2n1	FLuc inh counter 82
O=C(CSc1nnc(CCCN2C(=O)c3cccc4cccc(c34)C2=O)n1-c1ccccc1)NCCCO	none
COc1ccccc1/C=N/N1C(=O)C2C3C=CC(CC3)C2C1=O (configuration not stated)	none
COC(=O)/C(=N/Nc1ccccc1C)N1CCCc2ccccc21	PMI act hi M6P 2
Cc1cc(C)c2nc3nc(C)c(C)cc3c(N)c2c1	none
COc1ccccc1C(=O)C1Nc2ccccc2-c2nnc(SC)nc2O1 (configuration not stated)	PMI act hi M6P 2.5
CCOC(=O)c1sc(NC(=O)c2cc3ccccc3o2)nc1C	FLuc inh counter 52
O=C(COC(=O)Cc1c(Cl)cccc1Cl)Nc1ccc(OC(F)(F)F)cc1	none
CCCCC(=O)Nc1ccc(C(=O)Nc2ccc(S(=O)(=O)Nc3ccc(C)cc3)cc2)cc1	none
CC(=O)NC1=C(N(C)C2CCS(=O)(=O)C2)C(=O)c2ccccc2C1=O (configuration not stated)	Diaphorase inh 62
O=C(Nc1nccs1)c1cc2c(s1)CCCCC2	FLuc inh counter 94
CC(=O)c1c(C)[nH]c(C(=O)Nc2nc(C)cs2)c1C	FLuc inh counter 90
S=C(Nc1ccc2nc(-c3ccccn3)c(-c3ccccn3)nc2c1)N1CCCCCC1	none
CC(C)N1CCc2c(sc(NC(=O)c3cc4cc([N+](=O)[O-])ccc4s3)c2C(N)=O)C1	Diaphorase inh 67
O=C(Nc1cccc(O)c1)c1cc(-c2ccco2)on1	FLuc inh counter 76
Cc1c(C2C(C#N)=C(N)OC3=C2C(=O)CCC3)cnn1C (configuration not stated)	none
NC(=S)Nc1cccc2cccnc12	none
CCCOC1CCCN(C(=O)CCc2nnc(CCCCc3ccccc3)o2)C1 (configuration not stated)	none
COc1ccccc1/C=N/Nc1cc(N(C)C)nc(N(C)C)n1	Diaphorase inh 53
CN(Cc1ccc(Cl)s1)C(=O)CCl	none
COc1ccc(/C=N/NC(=O)c2cccc(O)c2)cc1Cn1nc(C)c([N+](=O)[O-])c1C	none
O=[N+]([O-])c1cc2c(cc1/C=N/NS(=O)(=O)c1ccc(Br)cc1)OCO2	none
Cc1cc(C(=O)Nc2nc3c(s2)CCCC3)cs1	FLuc inh counter 70
NC(=O)c1ccsc1NC(=O)C1CCCCC1	none
CC(=O)c1c(C)[nH]c(C(=O)Nc2cc(C)cc(C)c2)c1C	none
COc1ccc(/C=C/C2=NN(C)C(=O)CC2)cc1	FLuc inh counter 81
C(=C\c1nc2ccccc2[nH]1)/c1ccccc1	FLuc inh counter 94

Bioassay records: PubChem, Sanford-Burnham Center for Chemical Genomics
